From PubChem BioAssay
Unmarked numbers belong to inactive results. Results filed as inconclusive are left out. Active and inactive are the calls of the source.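 How the source made its calls, unless noted: active means viability increase at or above a cutoff of the median across tested compounds plus 3 SD (cut at about 8.5% in these data, passing the limit was not always enough); inconclusive means some gains above the cutoff, reason not given; inactive means the rest.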

Legend:
[1] = OD615 S. cerevisiae growth inhibition, permissive medium, pilot counter-assay, permissive growth control for S. cerevisiae lifespan shortening project (AID 705;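 active means growth inhibition above 25% in both replicates, a cutoff set 3 SD above the mean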); settings: OD615, 24 h, at 10 µM, active compounds read high
Outline: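 System: S. cerevisiae with engineered DeaD lifespan system / Measured by: absorbance (optical density) at 615 nm / Read-out: reduction in yeast growth (OD615) / Times: 4 h cell pre-growth, 24 h exposure at 30 °C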

[2] = Restrictive medium S. cerevisiae growth inhibition, OD615, pilot screen of yeast lifespan reduction project, restrictive growth control (AID 706;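 active means growth inhibition above a set limit, 3 SD over mean compound inhibition, in both replicates, cut at about 43% in these data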;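 further: modified DeaD lifespan yeast strain shifted to restrictive glucose medium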); settings: OD615, 48 h, at 10 µM, active compounds read high
Outline: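 System: Engineered S. cerevisiae DeaD strain | Buffer or medium: Glucose-based CSMM-D restrictive medium | Schedule: 4 h pre-incubation, 48 h exposure at 30 °C | Technique: Optical density at 615 nm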

[3] = viability gain of MRP-1-high H69AR cells under doxorubicin, pilot screen, MRP-1 activator project, CellTiter-Glo, duplicate (AID 807); settings: H69AR viability with doxorubicin, CellTiter-Glo luminescence; at 10 µM; active compounds read high;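 further: compound pretreatment 18-22 h then 72 h combined with doxorubicin; 0% = doxorubicin alone and 100% = vehicle without doxorubicin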
[4] = growth suppression of beta-catenin knockout HCT116, pilot screen, human colon tumor cells (AID 823;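 active means cell viability at or below a set limit in both duplicate runs, the limit being the all-compound median minus 4 SD, cut at about 23% in these data, passing the limit was not always enough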;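 further: 0% = wells killed by 20 µM Hyamine and 100% = untreated DMSO cell wells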); settings: CellTiter-Glo, 60 h, at 10 µM, active compounds read low
[5] = growth suppression of PTEN-deleted HCT116, pilot screen, cell-based, HCT116 clonal line, CellTiter-Glo (AID 824;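 active means viability at or below 27.92% in each of two runs, the all-compound median minus 4 SD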;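 further: 0% = 20 µM Hyamine control and 100% = vehicle cell control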); settings: 60 h, at 10 µM, active compounds read low
[6] = inhibitors of the yeast RAM network, pilot screen, dse1pr::URA3 reporter, 5-FOA selection (AID 869;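 active means inhibition over a set limit, the all-compound mean plus 3 SD, in both replicate runs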;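 further: 0% = DMSO wells with no growth and 100% = 10 µM 1-NA-PP1 with full growth; RAM network block rescues cells from 5-FOA so hits raise OD615 growth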); settings: S. cerevisiae dse1pr::URA3 5-FOA growth, OD615, 2 d; at 10 µM; active compounds read high; strain carries analog-sensitive mutant Cbk1 kinase
[7] = RAM signaling pathway blockade in yeast – S. cerevisiae, Pdr1DBD-CYC8 efflux-inhibited sensitized strain, primary screen (AID 1298;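 active means RAM network inhibition above 8.4% in each of two replicates, 3 SD over the compound average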;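 further: 0% = DMSO untreated cells without growth and 100% = 10 µM 1-NA-PP1 full growth; higher means more yeast growth rescued from 5-FOA killing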); settings: S. cerevisiae cbk1-as DSE1-URA3 strain, 5-FOA growth OD615, 2 d; at 50 µM; active compounds read high

Structure (SMILES) | growth inhibition [1] [%] | growth inhibition [2] [%] | viability increase [3] [%] | viability [4] [%] | viability [5] [%] | inhibition [6] [%] | RAM network inhibition [7]
CCC(C)Nc1nc2c(c(=O)n(C)c(=O)n2C)n1Cc1ccc(Cl)cc1 (centres undefined) | -0.995 | -4.79 | -4.21 | 79 | 70.6 | -0.035 | 4.57%
O=C(NC1CCCC1)c1ccc(CS(=O)(=O)c2ccc(Br)cc2)o1 | -3.78 | -9.12 | -0.83 | 102 | 93.9 | 3.01 | 1.03%
CCc1ccc(-c2nc(CN3CCCC(C(=O)O)C3)c(C)o2)cc1 (centres undefined) | 2.06 | -4.83 | 1.14 | 97.6 | 101 | -0.145 | 2.81%
O=C(C1CCC(CNc2c(N3CCCCC3)c(=O)c2=O)CC1)N1CCCCC1 (centres undefined) | -8.65 | -19.7 | -1.79 | 94.3 | 93.6 | 1.09 | 7.26%
O=C1c2ccccc2C(=O)N1CCc1nc2ccccc2c(=O)n1CCCn1ccnc1 | -3.21 | 11 | -2.41 | 95.5 | 97 | 2.01 | 2.2%
CC(C)NS(=O)(=O)c1ccc(CCC(=O)NCc2ccco2)cc1 | -15.3 | -22.4 | -3.3 | 93.1 | 97 | 1.55 | -0.53%
COc1ccc(CN2CCCCC2c2cccnc2)c(OC)c1C (centres undefined) | -1.37 | 0.92 | -2.86 | 92.1 | 99 | 1.25 | 1.37%
O=C(O)CCc1nnc2n(Cc3ccc(F)cc3)c(=O)c3ccccc3n12 | -4.64 | 5.36 | -0.62 | 99.2 | 90.8 | 1.04 | 1.56%
O=C(NCc1ccc(F)cc1)c1cc2n(n1)C(C(F)(F)F)CC(C1CC1)N2 (centres undefined) | -4.54 | -7.74 | -0.43 | 106 | 96 | 4.14 | 4.9%
O=C1c2ccccc2CCC1C(O)c1ccccn1 (centres undefined) | -8.87 | -15.8 | -3.89 | 95.5 | 99.2 | 2.49 | 1.24%
COc1ccc(-c2cn3c(C)c(C(=O)N4CCN(c5ccccc5F)CC4)sc3n2)cc1 | 2.91 | -0.695 | 0.81 | 78.9 | 78 | 2.13 | 18.2% (active)
O=C1C=C(N(CCO)CCO)C2(CCCCC2)O1 | -14.1 | -18.7 | -1.83 | 90.1 | 96 | 1.23 | 2%
CCOC(=O)c1nnn(-c2nonc2N)c1CN(C)Cc1ccccc1 | -7.27 | -11.5 | -4.12 | 84 | 88.1 | 2.05 | 4.2%
O=C(Nc1nnc(-c2ccc3c(c2)OCCO3)o1)c1ccc(Cc2ccccc2)cc1 | -7.6 | 6.34 | -4.05 | 46.1 | 40.9 | 1.59 | 4.3%
COc1ccc(C(=O)Nc2c(F)c(F)c(F)c(F)c2F)c(OC)c1 | -11 | 3.84 | -1.15 | 100 | 102 | 2.96 | 2.45%
COc1cccc(NC=C2C(=O)OC(C)(C)OC2=O)c1 | -11 | -2.86 | -1.97 | 98.7 | 106 | 0.94 | 2.55%
Cc1nn(Cc2nc(-c3cccs3)no2)c(C)c1Br | 0.735 | 12 | -1.13 | 103 | 101 | 1.93 | 3.61%
COc1ccc(C)cc1NC(=O)CN1C(=O)c2ccccc2S1(=O)=O | 6.31 | 10.8 | -2.12 | 102 | 94.4 | 3.04 | 4.58%
O=C(Nc1ccc2c(c1)OCO2)c1cc(C2CC2)on1 | -12.5 | -18 | -3.41 | 84.9 | 88.8 | 1 | 3.09%

Structure (SMILES) | growth inhibition [1] [%] | growth inhibition [2] [%] | viability increase [3] [%] | viability [4] [%] | viability [5] [%] | inhibition [6] [%] | RAM network inhibition [7]
CCOC(=O)C1CCCN(c2c(NCCCN3CCCC(C)C3)c(=O)c2=O)C1 (centres undefined) | 3.9 | 3.15 | -0.04 | 99.1 | 94.4 | 2.96 | -0.87%
CCN1CCN(C(=O)Cn2ncc3c2-c2ccccc2OC3)CC1 | 0.755 | 0.8 | -1.74 | 106 | 99.9 | 1.14 | 2.81%
CCC(Oc1ccccc1)C(=O)Nc1cc(C)on1 (centres undefined) | -8.55 | -7.2 | -0.57 | 108 | 90.2 | 0.86 | 0.2%
O=C(c1ccc(COc2ccccc2Cl)o1)N1CCN(c2ccccc2)CC1 | -15.6 | -13.4 | -4.18 | 61.7 | 69.7 | 2.33 | 5.58%
CC(=O)/C(C(=N)N1CCN(Cc2ccccc2)CC1)=C(\C)O | -12.7 | -5.25 | -0.02 | 103 | 101 | 2.4 | 2.85%
Cc1cccc(-n2ccnc2SCC(=O)Nc2nnc(C)s2)c1 | -5.12 | 20.3 | -4.56 | 76.9 | 72.8 | 1.13 | 6.22%
COc1ccc(OC)c(NC(=O)Nc2ccccc2C)c1 | -3.12 | -16.3 | -3.16 | 102 | 95.9 | 1.13 | 1.79%
Cn1c(Cn2c(=O)sc3ccccc32)nnc1SCC(=O)NCc1ccco1 | 0.17 | 8.09 | -4.73 | 109 | 104 | 1.93 | 6.92%
COc1ccccc1N(CC(=O)Nc1ccc2c(c1)OCO2)S(=O)(=O)c1ccccc1 | -5.44 | -18.2 | -0.47 | 73.7 | 84 | 0.8 | 8.21%
Cc1ccccc1-c1nc(CN2CCC(C(=O)O)CC2)c(C)o1 | 1.1 | -0.365 | -0.95 | 103 | 93.9 | 0 | 0.11%
NC(=O)c1ccsc1NC(=O)c1ccco1 | 7.15 | 20.1 | -1.54 | 102 | 99 | 1.1 | 1.1%
CCOc1ccc(C2N(c3ccc(Cl)cc3)C(=O)C3CCCN32)cc1OC (centres undefined) | -2.75 | -6.81 | -1.98 | 98.7 | 95.8 | -0.115 | 5.42%
CC(CNC(=O)C1CCCCC1)NC(=O)C1CCCCC1 (centres undefined) | -7.69 | -6.86 | 0.64 | 89.6 | 92.5 | 0.08 | 4%
CCC(Sc1nncn1C)C(=O)Nc1nnc(-c2ccccc2Cl)s1 (centres undefined) | -3.46 | 31.5 | -0.85 | 103 | 92.5 | 1.72 | 2.58%
Cc1onc(-c2ccccc2)c1C(=O)Nc1sc2c(c1C#N)CCC2 | 3.88 | 4.25 | -4.93 | 59.7 | 54.3 | 1.58 | 0.09%
COc1ccc(NC(=O)C2CCN(S(=O)(=O)c3cccc4cccnc34)CC2)cc1 | -4.51 | 3.15 | 1.75 | 102 | 101 | 2.21 | 0.67%
Cc1csc2nc(CNS(=O)(=O)N(C)C)cn12 | 4.64 | 19.6 | -3.46 | 95.2 | 99.1 | 0.875 | 0.05%
COc1cccc(CNC(=O)Cn2cc3c(n2)CCCCC3)c1 | -12.5 | -19.7 | -1.29 | 92.3 | 85.9 | 1.56 | 1.81%
